Data from ChEMBL document CHEMBL4706691, “Bicyclic Diazepinones as Dual Ligands of the α2δ-1 Subunit of Voltage-Gated Calcium Channels and the Norepinephrine Transporter” (J Med Chem, 2021).

Columns and labels:
[1] = target: Voltage-dependent calcium channel subunit alpha-2/delta-1 (Homo sapiens, UniProt P54289); test: Displacement of [3H]-gabapentin from human Cav alpha2delta1 expressed in CHO-K1 cell membranes incubated for 60 mins by scintillation counting method; parameters: species or system Cell membrane
Procedure, shortened: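 Nonspecific binding defined with 10 μM pregabalin. Test compounds at five concentrations in duplicate, giving Ki. Bound radioactivity collected by filtration on PEI-soaked GF/C, washed with cold 50 mM Tris-HCl, then scintillation counted.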

[2] = target: Voltage-dependent calcium channel subunit alpha-2/delta-2 (Homo sapiens, UniProt Q9NY47); test: Displacement of [3H]-gabapentin from human Cav alpha2delta2 expressed in HEK293 cell membranes incubated for 60 mins by scintillation counting method
[3] = target: T1, Sodium-dependent noradrenaline transporter (Homo sapiens, UniProt P23975); test: Displacement of [3H]-nisoxetine from human NET expressed in HEK293 cell membranes incubated for 60 mins by scintillation counting method
[4] = target: T1, Sodium-dependent noradrenaline transporter; test: Inhibition of human NET expressed in HEK293 cells assessed as reduction in ASP+ uptake incubated for 20 mins before ASP+ addition and measured after 90 mins by scintillation counting method
CYP1A2 = target: T2, CYP1A2 (Homo sapiens, UniProt P05177); test: Inhibition of human CYP1A2 at 1 uM relative to control; format: ADME
T2 sequence (P05177 whole entry): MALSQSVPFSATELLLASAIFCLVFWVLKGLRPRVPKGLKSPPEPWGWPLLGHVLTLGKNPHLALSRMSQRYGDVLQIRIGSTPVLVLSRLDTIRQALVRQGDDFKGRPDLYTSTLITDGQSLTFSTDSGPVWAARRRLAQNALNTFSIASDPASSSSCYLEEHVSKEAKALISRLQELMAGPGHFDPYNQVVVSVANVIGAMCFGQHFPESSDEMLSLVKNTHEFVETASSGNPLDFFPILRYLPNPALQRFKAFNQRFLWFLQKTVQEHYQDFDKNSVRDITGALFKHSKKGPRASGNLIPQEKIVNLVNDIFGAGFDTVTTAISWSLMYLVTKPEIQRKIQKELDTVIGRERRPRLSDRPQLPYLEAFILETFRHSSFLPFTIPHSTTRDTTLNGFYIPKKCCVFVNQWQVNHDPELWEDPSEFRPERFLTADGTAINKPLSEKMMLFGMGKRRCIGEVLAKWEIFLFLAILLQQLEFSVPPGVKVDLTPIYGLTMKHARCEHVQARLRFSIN

[5] = target: Voltage-gated inwardly rectifying potassium channel KCNH2 (Homo sapiens, UniProt Q12809); test: Inhibition of human ERG
CYP2C9 = CYP2C9 (Homo sapiens, UniProt P11712); test: Inhibition of human CYP2C9 at 1 uM relative to control; format: ADME
CYP2D6 = CYP2D6 (Homo sapiens, UniProt P10635); test: Inhibition of human CYP2D6 at 1 uM relative to control; format: ADME
CYP2C19 = CYP2C19 (Homo sapiens, UniProt P33261); test: Inhibition of human CYP2C19 at 1 uM relative to control; format: ADME
CYP3A4 = CYP3A4 (Homo sapiens, UniProt P08684); test: Inhibition of human CYP3A4 at 1 uM relative to control; format: ADME
[6] = Intrinsic clearance in rat liver microsomes
[7] = Intrinsic clearance in human liver microsomes

Chain of CYP2C19 (P33261 whole entry): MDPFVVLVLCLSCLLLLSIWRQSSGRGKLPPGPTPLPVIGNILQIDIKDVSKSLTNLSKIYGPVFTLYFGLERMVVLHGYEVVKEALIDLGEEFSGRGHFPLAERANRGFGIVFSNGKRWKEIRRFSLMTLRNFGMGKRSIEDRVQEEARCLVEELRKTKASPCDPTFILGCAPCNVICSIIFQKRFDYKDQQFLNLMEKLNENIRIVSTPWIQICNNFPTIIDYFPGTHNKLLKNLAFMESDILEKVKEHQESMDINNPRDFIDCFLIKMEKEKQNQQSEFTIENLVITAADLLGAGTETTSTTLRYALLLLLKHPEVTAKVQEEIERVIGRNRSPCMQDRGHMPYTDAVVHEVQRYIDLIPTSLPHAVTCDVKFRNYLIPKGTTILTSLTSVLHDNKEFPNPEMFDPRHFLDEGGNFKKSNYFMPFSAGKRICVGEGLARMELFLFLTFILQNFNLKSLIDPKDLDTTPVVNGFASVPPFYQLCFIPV
Chain of CYP3A4 (P08684 whole entry): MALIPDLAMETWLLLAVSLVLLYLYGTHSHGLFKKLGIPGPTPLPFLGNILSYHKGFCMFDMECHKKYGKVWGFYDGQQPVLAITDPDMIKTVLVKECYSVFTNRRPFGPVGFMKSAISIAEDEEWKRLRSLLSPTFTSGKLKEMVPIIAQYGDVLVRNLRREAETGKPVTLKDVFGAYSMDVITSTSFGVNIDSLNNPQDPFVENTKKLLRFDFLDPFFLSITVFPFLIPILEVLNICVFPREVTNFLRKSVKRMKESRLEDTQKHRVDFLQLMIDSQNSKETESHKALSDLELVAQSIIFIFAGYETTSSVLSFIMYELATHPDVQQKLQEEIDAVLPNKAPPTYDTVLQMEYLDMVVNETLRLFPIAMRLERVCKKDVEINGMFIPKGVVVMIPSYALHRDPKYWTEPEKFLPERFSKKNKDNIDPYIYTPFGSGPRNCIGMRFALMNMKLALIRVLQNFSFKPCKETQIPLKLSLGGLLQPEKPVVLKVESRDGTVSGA
Chain of Voltage-dependent calcium channel subunit alpha-2/delta-1 (P54289 25-956 limits assumed): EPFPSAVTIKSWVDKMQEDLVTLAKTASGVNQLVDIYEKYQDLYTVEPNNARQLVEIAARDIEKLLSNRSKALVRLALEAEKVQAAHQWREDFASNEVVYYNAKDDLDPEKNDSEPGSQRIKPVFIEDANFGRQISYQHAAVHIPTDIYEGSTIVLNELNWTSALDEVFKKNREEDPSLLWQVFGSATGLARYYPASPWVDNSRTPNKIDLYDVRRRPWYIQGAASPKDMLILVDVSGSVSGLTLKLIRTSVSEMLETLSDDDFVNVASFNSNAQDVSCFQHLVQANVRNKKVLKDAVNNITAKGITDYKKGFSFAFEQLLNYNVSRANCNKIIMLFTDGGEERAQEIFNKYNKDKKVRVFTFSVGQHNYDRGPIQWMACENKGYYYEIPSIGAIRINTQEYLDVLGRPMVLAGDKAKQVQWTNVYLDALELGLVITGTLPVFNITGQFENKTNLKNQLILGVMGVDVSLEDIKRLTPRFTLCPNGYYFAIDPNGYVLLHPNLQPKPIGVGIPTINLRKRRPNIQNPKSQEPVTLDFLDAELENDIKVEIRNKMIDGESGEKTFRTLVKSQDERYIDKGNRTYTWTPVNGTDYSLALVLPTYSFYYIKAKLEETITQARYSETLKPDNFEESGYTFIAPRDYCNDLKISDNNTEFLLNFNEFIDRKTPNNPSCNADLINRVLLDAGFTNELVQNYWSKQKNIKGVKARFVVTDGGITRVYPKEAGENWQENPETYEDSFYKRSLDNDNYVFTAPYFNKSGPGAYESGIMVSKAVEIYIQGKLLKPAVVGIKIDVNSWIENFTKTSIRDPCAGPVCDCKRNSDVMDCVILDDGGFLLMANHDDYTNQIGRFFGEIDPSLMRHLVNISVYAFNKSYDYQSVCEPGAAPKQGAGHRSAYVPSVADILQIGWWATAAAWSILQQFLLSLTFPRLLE
Chain of Voltage-dependent calcium channel subunit alpha-2/delta-1 (P54289 957-1103 limits assumed): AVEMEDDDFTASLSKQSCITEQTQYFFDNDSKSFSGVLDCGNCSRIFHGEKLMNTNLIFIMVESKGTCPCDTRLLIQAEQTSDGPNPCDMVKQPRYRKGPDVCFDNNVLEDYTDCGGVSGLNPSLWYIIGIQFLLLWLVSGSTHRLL
T1 sequence (P23975 whole entry): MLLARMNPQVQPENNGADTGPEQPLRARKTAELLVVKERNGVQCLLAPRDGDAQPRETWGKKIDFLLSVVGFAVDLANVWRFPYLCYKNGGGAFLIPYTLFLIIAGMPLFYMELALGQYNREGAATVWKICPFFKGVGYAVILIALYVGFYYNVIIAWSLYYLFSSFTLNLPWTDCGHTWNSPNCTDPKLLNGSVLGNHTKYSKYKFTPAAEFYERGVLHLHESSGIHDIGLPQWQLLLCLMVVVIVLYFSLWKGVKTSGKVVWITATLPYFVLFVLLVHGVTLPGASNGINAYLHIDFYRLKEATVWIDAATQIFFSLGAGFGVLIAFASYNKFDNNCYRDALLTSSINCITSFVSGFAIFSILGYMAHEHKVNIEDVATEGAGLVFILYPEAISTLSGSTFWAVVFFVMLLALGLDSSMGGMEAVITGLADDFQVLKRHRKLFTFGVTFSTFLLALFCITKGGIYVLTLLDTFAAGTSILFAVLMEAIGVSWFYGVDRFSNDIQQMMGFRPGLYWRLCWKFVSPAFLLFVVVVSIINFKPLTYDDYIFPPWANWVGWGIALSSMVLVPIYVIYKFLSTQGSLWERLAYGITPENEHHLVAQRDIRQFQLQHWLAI
Chain of CYP2D6 (P10635 whole entry): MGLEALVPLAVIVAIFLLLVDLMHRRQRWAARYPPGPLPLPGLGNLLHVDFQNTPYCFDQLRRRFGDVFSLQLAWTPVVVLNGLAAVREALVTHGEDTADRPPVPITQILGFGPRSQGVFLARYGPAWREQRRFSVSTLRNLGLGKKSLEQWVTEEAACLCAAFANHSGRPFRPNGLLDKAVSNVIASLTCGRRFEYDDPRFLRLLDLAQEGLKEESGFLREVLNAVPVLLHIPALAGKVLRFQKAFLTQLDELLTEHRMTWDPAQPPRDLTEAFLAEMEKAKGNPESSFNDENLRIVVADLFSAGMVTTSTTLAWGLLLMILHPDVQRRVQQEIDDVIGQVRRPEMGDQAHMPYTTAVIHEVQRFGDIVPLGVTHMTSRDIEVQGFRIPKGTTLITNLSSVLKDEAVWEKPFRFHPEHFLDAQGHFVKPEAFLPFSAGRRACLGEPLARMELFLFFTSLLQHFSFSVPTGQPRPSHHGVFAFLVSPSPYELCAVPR
Chain of Voltage-dependent calcium channel subunit alpha-2/delta-2 (Q9NY47 19-1001 limits assumed): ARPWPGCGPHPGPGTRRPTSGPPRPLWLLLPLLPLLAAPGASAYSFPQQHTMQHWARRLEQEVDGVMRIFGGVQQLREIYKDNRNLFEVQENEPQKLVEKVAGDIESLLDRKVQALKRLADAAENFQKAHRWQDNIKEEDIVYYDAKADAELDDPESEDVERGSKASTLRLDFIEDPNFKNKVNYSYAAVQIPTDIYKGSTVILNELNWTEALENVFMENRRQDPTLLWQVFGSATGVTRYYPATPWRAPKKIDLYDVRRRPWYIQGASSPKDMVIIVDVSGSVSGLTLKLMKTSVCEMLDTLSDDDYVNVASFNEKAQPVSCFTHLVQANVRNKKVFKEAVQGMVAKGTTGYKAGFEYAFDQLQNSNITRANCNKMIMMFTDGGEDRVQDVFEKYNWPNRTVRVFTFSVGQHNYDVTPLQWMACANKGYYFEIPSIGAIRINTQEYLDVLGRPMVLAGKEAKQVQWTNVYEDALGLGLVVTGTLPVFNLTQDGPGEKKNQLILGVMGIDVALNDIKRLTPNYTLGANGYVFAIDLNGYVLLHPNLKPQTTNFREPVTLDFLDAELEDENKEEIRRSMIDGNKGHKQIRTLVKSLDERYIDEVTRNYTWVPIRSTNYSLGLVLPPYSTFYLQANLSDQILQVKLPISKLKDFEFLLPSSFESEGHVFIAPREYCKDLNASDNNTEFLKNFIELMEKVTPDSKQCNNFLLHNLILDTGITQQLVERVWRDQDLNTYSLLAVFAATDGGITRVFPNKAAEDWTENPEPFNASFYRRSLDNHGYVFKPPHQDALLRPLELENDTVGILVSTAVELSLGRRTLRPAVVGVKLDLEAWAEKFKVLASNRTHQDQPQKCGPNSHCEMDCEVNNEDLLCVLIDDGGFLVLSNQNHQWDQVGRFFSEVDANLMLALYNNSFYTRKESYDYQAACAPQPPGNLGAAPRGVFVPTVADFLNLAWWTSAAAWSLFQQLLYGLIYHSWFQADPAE
Chain of Voltage-dependent calcium channel subunit alpha-2/delta-2 (Q9NY47 1002-1150 limits assumed): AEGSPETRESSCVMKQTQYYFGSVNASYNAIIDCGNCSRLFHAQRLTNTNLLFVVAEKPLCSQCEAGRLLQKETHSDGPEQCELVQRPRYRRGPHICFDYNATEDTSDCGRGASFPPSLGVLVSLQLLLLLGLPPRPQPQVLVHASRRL
Chain of CYP2C9 (P11712 whole entry): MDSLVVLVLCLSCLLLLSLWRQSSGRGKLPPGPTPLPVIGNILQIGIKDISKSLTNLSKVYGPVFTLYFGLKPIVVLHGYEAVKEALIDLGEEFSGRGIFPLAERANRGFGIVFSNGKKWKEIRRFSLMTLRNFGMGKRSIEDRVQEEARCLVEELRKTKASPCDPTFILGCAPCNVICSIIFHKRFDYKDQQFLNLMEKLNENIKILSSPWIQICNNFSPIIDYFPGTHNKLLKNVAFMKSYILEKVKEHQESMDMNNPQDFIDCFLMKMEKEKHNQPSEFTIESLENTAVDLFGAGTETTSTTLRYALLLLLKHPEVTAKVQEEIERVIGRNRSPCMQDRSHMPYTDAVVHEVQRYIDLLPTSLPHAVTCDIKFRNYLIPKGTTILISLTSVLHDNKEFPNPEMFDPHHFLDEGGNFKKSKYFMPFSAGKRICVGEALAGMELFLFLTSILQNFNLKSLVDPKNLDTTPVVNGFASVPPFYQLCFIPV

SMILES	Ki [1]	Ki [3]	IC50 [4]	also measured
CCNc1ncc2c(n1)N1CCC[C@H]1CN(c1cccc(-c3noc(C)n3)c1)C2=O	0.011 µM	> 10 µM	> 10 µM	Ki [2]: 2.15 µM
CNc1ncc2c(n1)N(C)CCN(c1cccc(-c3nnc(C)o3)c1)C2=O	0.244 µM	> 10 µM	> 10 µM	Ki [2]: > 10 µM
CNCC[C@H](Oc1cccc(N2CCN(C)c3nc(N)ncc3C2=O)c1)c1cccs1	–	–	–	inhibition at 1 µM (CYP1A2): < 50%; IC50 [5]: > 10 µM; inhibition at 1 µM (CYP2C9): < 50%; inhibition at 1 µM (CYP2D6): < 50%; inhibition at 1 µM (CYP2C19): < 50%; inhibition at 1 µM (CYP3A4): < 50%
CNCC[C@@H](Oc1cccc(N2CCN(C)CCC2=O)c1)c1cccs1	0.606 µM	–	–	–
CNCCC(Oc1cccc(N2CCN(C)c3cccnc3C2=O)c1)c1cccs1 (stereo not drawn)	1.25 µM	–	–	–
CNCCC(Oc1cccc(N2CCN(C)c3cnccc3C2=O)c1)c1cccs1 (stereo not drawn)	0.208 µM	–	–	–
CCNc1ncc2c(n1)N(C)CCN(c1ccccc1OC(CCNC)c1ccccc1)C2=O (stereo not drawn)	3.49 µM	> 10 µM	> 10 µM	–
CCNc1ncc2c(n1)N1CCC[C@@H]1CN(c1cccc(OC(CCNC)c3ccccc3)c1)C2=O (stereo partly drawn)	0.187 µM	–	–	–
CNCC[C@H](Oc1cccc(N2CCN(C)CCC2=O)c1)c1cccs1	2.8 µM	–	–	–
CCN(C)c1ncc2c(n1)N(C)CCN(c1cccc(-c3nnc(C)o3)c1)C2=O	> 10 µM	> 10 µM	> 10 µM	–
CCNc1ncc2c(n1)N1CCC[C@H]1CN(c1cccc(OC(CCNC)c3ccccc3)c1)C2=O (stereo partly drawn)	0.336 µM	–	–	–
CCNc1ncc2c(n1)N(C)CCN(c1cccc(-c3nnc(C)o3)c1)C2=O	0.081 µM	> 10 µM	> 10 µM	inhibition at 1 µM (CYP1A2): < 50%; IC50 [5]: > 10 µM; inhibition at 1 µM (CYP2C9): < 50%; Ki [2]: 2.97 µM; inhibition at 1 µM (CYP2D6): < 50%; microsomal CLint [6]: < 5 µL/min/mg; microsomal CLint [7]: < 5 µL/min/mg; inhibition at 1 µM (CYP2C19): < 50%; inhibition at 1 µM (CYP3A4): < 50%
CNCCC(Oc1cccc(N2CCN(C)c3ccccc3C2=O)c1)c1cccs1 (stereo not drawn)	0.833 µM	–	–	–
CCNc1ncc(C(=O)N(C)c2cccc(OC(CCNC)c3ccccc3)c2)cn1 (stereo not drawn)	> 10 µM	> 10 µM	> 10 µM	–
CSc1ncc2c(n1)N(C)CCN(c1cccc(-c3nnc(C)o3)c1)C2=O	> 10 µM	> 10 µM	> 10 µM	Ki [2]: > 10 µM
CCNc1ncc2c(n1)N(CC)CCN(c1cccc(-c3nnc(C)o3)c1)C2=O	0.178 µM	> 10 µM	> 10 µM	–
COCCNc1ncc2c(n1)N(C)CCN(c1cccc(-c3nnc(C)o3)c1)C2=O	> 10 µM	> 10 µM	> 10 µM	–
CNCC[C@H](Oc1cccc(N2CCN(C)c3ncccc3C2=O)c1)c1cccs1	–	–	–	inhibition at 1 µM (CYP1A2): < 50%; IC50 [5]: > 10 µM; inhibition at 1 µM (CYP2C9): < 50%; inhibition at 1 µM (CYP2D6): < 50%; inhibition at 1 µM (CYP2C19): < 50%; inhibition at 1 µM (CYP3A4): < 50%
CCNc1ncc2c(n1)N(C)CCN(c1cccc(-c3nnc(C)o3)c1)C2	1.03 µM	> 10 µM	> 10 µM	–
CCNc1ncc2c(n1)N(C)CCN(c1ccccc1COC(CCNC)c1ccccc1)C2=O (stereo not drawn)	> 10 µM	> 10 µM	> 10 µM	–
CC(C)C[C@H](CN)CC(=O)O [PREGABALIN]	0.019 µM	> 10 µM	> 10 µM	Ki [2]: 0.099 µM
